Data reported in ChEMBL document CHEMBL1144276, “Synthesis and in vitro selective anti-Helicobacter pylori activity of pyrazoline derivatives” (2005).
Values after ≈ are worked out from the molar mass of the structure shown.

Tests used:
Format in all cases: functional
Helicobacter pylori [1] = assay: Minimal inhibitory concentration against metronidazole resistant Helicobacter pylori 20 strain
In short: (§1)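 Agar dilution. Columbia agar with 10% horse serum and 0.25% yeast extract holds serial twofold dilutions of compound, 128 to 0.0039 µg/mL, and plates are made on the day of use. Inoculum is 72 h growth suspended in Wilkins Chalgren broth to 0.5 McFarland, applied as 5 µL by multipoint inoculator. Plates are incubated 72 h at 37 °C, microaerobic (10% CO2).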

Helicobacter pylori [2] = assay: Minimal inhibitory concentration against metronidazole resistant Helicobacter pylori 8 strain; in short: as §1
Helicobacter pylori [3] = assay: Minimal inhibitory concentration against metronidazole resistant Helicobacter pylori 19 strain; in short: as §1
Helicobacter pylori [4] = assay: Minimal inhibitory concentration against metronidazole resistant Helicobacter pylori NCTC 11637 strain; in short: as §1
Helicobacter pylori [5] = assay: Minimal inhibitory concentration against 17 strains of Helicobacter pylori
In short: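 Agar dilution against 16 clinical isolates plus reference strain NCTC 11637 (four metronidazole-resistant). Twofold serial dilutions in Columbia agar with 10% horse serum and 0.25% yeast extract, 128 to 0.0039 µg/mL, plates made fresh. Inoculum: 72 h growth suspended in Wilkins Chalgren broth at 0.5 McFarland, 5 µL multipoint spots; 37 °C, 72 h, microaerobic (10% CO2).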

| MIC50 (Helicobacter pylori [5]) | MIC90 (Helicobacter pylori [5]) | SMILES | MIC (Helicobacter pylori [1]) | MIC (Helicobacter pylori [2]) | MIC (Helicobacter pylori [3]) | MIC (Helicobacter pylori [4]) |
| --- | --- | --- | --- | --- | --- | --- |
| 8 µg/mL (≈ 25.8 µM) | 16 µg/mL (≈ 51.6 µM) | COc1ccccc1C1CC(c2ccc(O)cc2)=NN1C(C)=O (configuration not stated) |  |  |  |  |
| 32 µg/mL (≈ 103 µM) | 128 µg/mL (≈ 412 µM) | CC(=O)N1N=C(c2c(O)cccc2O)CC1c1ccc(C)cc1 (configuration not stated) |  |  |  |  |
| 4 µg/mL (≈ 13.4 µM) | 8 µg/mL (≈ 26.8 µM) | CC(=O)N1N=C(c2ccccc2)CC1c1ccc(Cl)cc1 (configuration not stated) |  |  |  |  |

| SMILES | MIC50 (Helicobacter pylori [5]) | MIC90 (Helicobacter pylori [5]) | MIC (Helicobacter pylori [1]) | MIC (Helicobacter pylori [2]) | MIC (Helicobacter pylori [3]) | MIC (Helicobacter pylori [4]) |
| --- | --- | --- | --- | --- | --- | --- |
| Cc1ncc([N+](=O)[O-])n1CCO [METRONIDAZOLE] | 0.5 µg/mL (≈ 2.92 µM) | 64 µg/mL (≈ 374 µM) | 64 µg/mL (≈ 374 µM) | 64 µg/mL (≈ 374 µM) | 64 µg/mL (≈ 374 µM) | 64 µg/mL (≈ 374 µM) |
